These results are taken from PubChem BioAssay AID588789 (The Scripps Research Institute Molecular Screening Center, 2011).

For the experiment, the target named is Platelet-activating factor acetylhydrolase (Mus musculus) (UniProt Q60963). Put plainly: in vivo mouse pPAFAH activity blockade – gel-based competitive ABPP, fluorescence, in vivo study, late-stage follow-up (AID 588789). Conditions: mouse oral dosing, brain membrane gel ABPP, HT-01; 50 mg/kg oral dose, 4 h; active compounds read high. The method, boiled down: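 Material: Mouse brain membrane proteome after oral dosing | Buffer or medium: DPBS | Timing: 4 h dosing, 30 min labelling at 37 °C | Technique: SDS-PAGE followed by in-gel fluorescence scan of pPAFAH band | Read-out: % inhibition from band density versus vehicle | Control set: Vehicle-dosed mice as high control, blank-gel region as background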

A word on the inhibition: it is the share of the control response that was lost under treatment.

Chain of Platelet-activating factor acetylhydrolase (Mus musculus) (Q60963 whole entry, looked up): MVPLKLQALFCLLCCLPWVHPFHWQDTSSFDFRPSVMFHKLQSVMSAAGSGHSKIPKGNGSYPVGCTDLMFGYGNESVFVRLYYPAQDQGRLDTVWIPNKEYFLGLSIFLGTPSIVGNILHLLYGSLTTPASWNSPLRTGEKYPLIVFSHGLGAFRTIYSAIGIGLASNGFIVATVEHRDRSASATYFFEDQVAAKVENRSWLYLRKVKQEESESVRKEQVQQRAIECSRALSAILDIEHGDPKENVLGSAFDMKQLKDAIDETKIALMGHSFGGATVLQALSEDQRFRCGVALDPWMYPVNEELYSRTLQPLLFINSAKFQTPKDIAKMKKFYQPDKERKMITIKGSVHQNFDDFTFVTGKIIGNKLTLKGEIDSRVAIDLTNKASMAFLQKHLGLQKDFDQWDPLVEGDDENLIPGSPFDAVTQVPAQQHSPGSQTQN

`Cc1cc(N2CCN(C(=O)Oc3ccc(-c4ccccc4)cc3)CC2)c2ccccc2n1`: the inhibition was 63%.
For `Cc1cc(N2CCN(C(=O)Oc3ccc(-c4ccccc4)cn3)CC2)c2ccccc2n1`, the inhibition was 86%.
